Where two headings read alike, the source gives them in different places.
Tests used:
[1] = system: Xenopus laevis tadpoles; assay: Hypnotic activity Xenopus laevis tadpole bioassay; type: in vivo; conditions: for EC50: Xenopus laevis
Method in brief: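 Albino tadpoles at stages 45–47, 10 per dish, kept at 21–22 °C. They were exposed for 30 min to graded concentrations of test compound, with or without 10 μM atipamezole, in E3 artificial pond water containing <0.01% (v/v) DMSO. Loss of spontaneous movement was scored. Animals were then moved to fresh pond water and watched for toxicity. Each concentration was run in triplicate and reported as mean ± SEM.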

[2] = system: albumin; conditions: cited from earlier work
[3] = molecular target: human serum albumin (hSA) (Homo sapiens, UniProt P02768); assay: Isothermal titration calorimetry with human serum albumin; type: binding
Chain of human serum albumin (hSA) (P02768 25-609): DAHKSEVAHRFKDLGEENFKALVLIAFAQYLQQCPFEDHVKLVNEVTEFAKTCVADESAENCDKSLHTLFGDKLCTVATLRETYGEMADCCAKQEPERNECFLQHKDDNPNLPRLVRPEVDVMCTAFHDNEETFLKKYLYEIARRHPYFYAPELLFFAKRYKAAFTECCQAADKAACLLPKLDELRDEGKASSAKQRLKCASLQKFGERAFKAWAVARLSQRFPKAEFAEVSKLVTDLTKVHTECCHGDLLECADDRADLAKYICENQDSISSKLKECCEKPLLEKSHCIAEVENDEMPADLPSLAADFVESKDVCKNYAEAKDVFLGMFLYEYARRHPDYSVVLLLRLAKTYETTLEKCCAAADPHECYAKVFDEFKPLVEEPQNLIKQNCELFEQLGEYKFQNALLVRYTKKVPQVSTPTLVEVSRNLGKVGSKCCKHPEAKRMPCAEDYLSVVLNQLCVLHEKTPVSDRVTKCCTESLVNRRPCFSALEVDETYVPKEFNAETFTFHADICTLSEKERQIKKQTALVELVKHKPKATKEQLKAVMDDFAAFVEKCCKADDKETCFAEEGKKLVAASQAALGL
Method in brief: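 The calorimeter cell held 20 μM human serum albumin in PBS (150 mM NaCl, 20 mM sodium phosphate, pH 7.4), with ddH2O in the reference cell. The titrant was 0.22 mM test compound, made as a filtered saturated PBS solution with concentration checked by UV absorbance. Injections were spaced 300 s apart at 30 °C. Data were corrected for heats of dilution and fitted to a single set of independent sites. Ka from triplicate runs was averaged.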

[4] = molecular target: T1, recombinant human α2A -R (Homo sapiens, UniProt P08913); assay: [3H]clonidine radioligand competitive binding assay; conditions: Kd with the Cheng–Prusoff correction, 15 nM [3H]-clonidine
T1 sequence (P08913 1-465): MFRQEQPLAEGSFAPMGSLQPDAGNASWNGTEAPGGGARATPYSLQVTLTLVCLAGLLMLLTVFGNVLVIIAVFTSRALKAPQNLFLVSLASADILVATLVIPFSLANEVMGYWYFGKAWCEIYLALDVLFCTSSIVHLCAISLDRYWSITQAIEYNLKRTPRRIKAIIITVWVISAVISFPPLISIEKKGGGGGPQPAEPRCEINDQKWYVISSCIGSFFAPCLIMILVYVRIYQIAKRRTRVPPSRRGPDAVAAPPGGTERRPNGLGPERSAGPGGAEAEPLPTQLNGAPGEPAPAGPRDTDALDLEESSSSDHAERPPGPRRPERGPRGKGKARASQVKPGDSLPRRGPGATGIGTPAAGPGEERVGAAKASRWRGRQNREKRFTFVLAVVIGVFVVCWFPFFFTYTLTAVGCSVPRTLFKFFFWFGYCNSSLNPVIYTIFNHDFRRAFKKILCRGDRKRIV

[5] = molecular target: T2, human α2A adrenergic receptor (Homo sapiens, UniProt P08913); assay: [35S]GTPγS binding assay; type: biochemical; conditions: 1 μM RX 821002 (selective α2 antagonist)
T2 sequence (P08913 1-465): T1 sequence (P08913 1-465)

[6] = 0.5 h, read-out: hypnotic EC50 (loss of spontaneous movement)

Compound	EC50 [1, 6]	EC50 ([1]; read-out: behavioral EC50 in Xenopus tadpoles)	fraction bound to albumin in plasma [2]	Kd [3]	Kd ([4]; with UV exposure (350 nm light, 30 min))	Kd ([4]; without UV)	α2A-R activity in the presence of RX 821,002 [5]	toxicity in Xenopus tadpoles ([1]; observed after transfer to fresh pond water)
Cc1cccc([C@H](C)c2cnc[nH]2)c1C [dexmedetomidine, reference compound]	860 nM	800 nM	> 90%					
CC(c1cccc(C2(C(F)(F)F)N=N2)c1)c1cnc[nH]1 (stereo not drawn) [azi-medetomidine, 5-(1-(3-(3-(trifluoromethyl)-3H-diazirine-3-yl)phenyl)ethyl)-1H-imidazole]	4650 nM			29000 nM	3.68 nM	2.1 nM	eliminated all α2A -R activity	did not display any frank toxicity

— paper PMC6889220 (ACS chemical neuroscience, 2019)
